# From PubChem BioAssay
# HNF4A DNA FP = change in binding of human HNF4 alpha to DNA. HNF4a-FITC DNA binding, fluorescence polarization, 1 h. 360,000 compounds, 0.3% hits. activity change, % at 10 µM. P41235. AID 1224865; in the data active = activity change above about 30%, passing the limit was not always enough
# Rpn11 inh = inhibitors of human proteasome Rpn11 | O00487 | human 26S proteasome, Ub4-pepOG fluorescence polarization; 20S core pre-blocked with epoxomicin | calls only at 20 µM | AID 588493 | 360,000 compounds, 0.59% hits;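 active = inhibition at 20 µM, scaled to each plate's controls, above about 33%, limit read from the data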
# Target sequence (O00487 whole entry, looked up): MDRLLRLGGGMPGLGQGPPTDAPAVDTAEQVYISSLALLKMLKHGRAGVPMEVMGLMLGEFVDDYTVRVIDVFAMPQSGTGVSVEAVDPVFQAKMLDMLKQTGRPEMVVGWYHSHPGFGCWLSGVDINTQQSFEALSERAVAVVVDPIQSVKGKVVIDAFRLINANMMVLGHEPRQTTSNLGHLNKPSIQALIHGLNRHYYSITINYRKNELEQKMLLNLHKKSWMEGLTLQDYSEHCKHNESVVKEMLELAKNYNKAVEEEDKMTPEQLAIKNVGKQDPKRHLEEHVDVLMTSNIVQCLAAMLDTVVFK
# PKA-R1A activ = activators of PKA-R1A complex | PKA-R1A dissociation, Cy5-IP20 fluorescence polarization; scaled: DMSO 0%, 113 µM cGMP 100% | P00514+P68181 | 340,000 compounds, 0.083% hits | activation, % at 11.4 µM;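 active = percent activation above the mean of all tested compounds plus 3 SD, cut at about 19% in these data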;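 also: higher means more PKAc released from R1A so a rise in polarization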
# TPT1 inhibitor = blocks Candida albicans tRNA 2'-phosphotransferase. recombinant caTPT1, FP RNA substrate dephosphorylation. inhibition, % at 5 µM. 300,000 compounds, 0.81% hits. AID 1962;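 active = inhibition above the mean of all tested compounds plus 3 SD, set per screening campaign, cut at about 24% in these data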
# CSN inh = inhibitors of human CSN-mediated cullin deneddylation; Purified CSN, SCF-Nedd8-OG deneddylation, fluorescence polarization; 360,000 compounds, 0.38% hits; Q92905; inhibition, % at 12.5 µM; AID 651999;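 active = pattern-corrected inhibition above about 35%, with an unprinted fluorescence ratio check between 0.5 and 1.5, limit read from the data, passing the limit was not always enough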
#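 Schedule: reaction 90 min, room temperature / Assay system: HEK293T-derived human Csn5 enzyme / Input: Csn5 at 0.24 nM final / Measure: inhibition of Csn5 cleavage, % / Control set: substrate-only high control, full reaction low control / Technique: fluorescence polarization of the substrate / Buffer or medium: Tris/NaCl/DTT buffer, pH 7.5 / Reagent: SCFSkp2-Nedd8OG substrate at 10 nM final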
# PKA-R2B act = activates the human PKA-R2B holoenzyme complex | P22694+P31323 | PKA-R2B holoenzyme dissociation, Cy5-IP20 fluorescence polarization; R2B truncated from residue 108, S112A mutant; 0% DMSO only, 100% 113 µM cGMP | activation, % at 11.4 µM | 340,000 compounds, 0.079% hits | AID 504700;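 active = activation above a cutoff set at the mean over all compounds plus 3 SD, cut at about 18% in these data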;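 also: higher means more holoenzyme dissociation and a rise in polarization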
# Rpn11 inh conf = confirmation of human proteasome Rpn11 inhibitors | purified human 26S proteasome, Ub4-pepOG fluorescence polarization; proteasome pretreated with epoxomicin | inhibition, % at 20 µM | 1,900 compounds, 29% hits | shares compounds with Rpn11 inh
# MMP-2 counter = blocks human MMP-2, flagging nonselective RPN11 hits; shares compounds with Rpn11 inh; recombinant MMP-2, FRET peptide cleavage fluorescence; inhibition, % at 20 µM; 1,900 compounds, 4% hits;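 also: human MMP-2 activated beforehand with APMA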
# Thrombin FP = thrombin (bovine) inhibition counter-screen; bovine thrombin cleavage of Ub4-pepOG, fluorescence polarization; inhibition, % at 20 µM; 1,900 compounds, 13% hits; shares compounds with Rpn11 inh;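 active = mean inhibition at least 40% at 20 µM, or signal 3 deviations below plate average, so some actives read negative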
# A number is an active result; 0 = inactive; - = no result given; + = active, no number. The list is not random: actives were taken first. Their share in the collection is about 1.6%. Rule as the data show it, unless noted: active = inhibition above about 40%; inactive = the rest.
SMILES,HNF4A DNA FP,Rpn11 inh,PKA-R1A activ,TPT1 inhibitor,CSN inh,PKA-R2B act,Rpn11 inh conf,MMP-2 counter,Thrombin FP
Cc1cccc(S(=O)(=O)c2c(N)n(/N=C/c3ccco3)c3nc4ccccc4nc23)c1,0,0,0,0,0,0,-,-,-
COc1cc(/C=C2/SC(=Nc3ccc(O)cc3)NC2=O)cc(OC)c1O,0,+,0,0,0,0,0,0,0
CC1=C(C(=O)Nc2ccccc2Cl)C(c2ccc(N(C)C)cc2)NC(=O)N1 (stereo unspecified),0,+,0,0,0,0,0,0,0
Cc1ccc(CSc2cc(C)[nH]c(=O)n2)cc1,0,+,0,0,0,0,0,0,0
O=C1NC(Cc2ccc(O)cc2)c2nc3cc(Cl)ccc3c(=O)n2-c2cc(Cl)ccc21 (stereo unspecified),0,0,0,-,0,0,-,-,-
Cc1ccc(S(=O)(=O)N/N=C\c2cn(CC(N)=O)c3ccccc23)cc1C,0,0,0,0,0,0,-,-,-
COc1ccc(NC(=O)COC(=O)CCc2ccc(S(=O)(=O)N3CCOCC3)cc2)cc1Cl,0,0,0,-,0,0,-,-,-
COc1ccc(N2CCN(C(=O)CN3C(=O)NC4(CCCc5ccccc54)C3=O)CC2)cc1 (stereo unspecified),0,0,0,0,0,0,-,-,-
COc1ccc2c(C)nc(Nc3nc(-c4ccccc4)cc(=O)[nH]3)nc2c1,0,+,0,0,0,0,0,0,0
COc1ccc(OC)c(N(CC(=O)Nc2ccc3c(c2)OCCO3)S(C)(=O)=O)c1,0,0,0,0,0,0,-,-,-
O=C(/C=C/c1ccccc1Cl)Nc1ccc2c(c1)C(=O)NC2=O,0,+,0,0,0,0,57,0,0
CCOc1cc(/C=C2/C(=O)ON=C2C)ccc1O,0,0,0,0,0,0,-,-,-
CCOc1ccc(C(C(=O)NC2CCCC2)N(C(=O)c2snc(C(N)=O)c2N)c2cccc(O)c2)cc1 (stereo unspecified),0,0,0,0,0,0,-,-,-
CCOc1ccc(S(=O)(=O)NCCC(=O)NCC2(N3CCCCC3)CCCCC2)cc1,0,0,0,0,0,0,-,-,-
O=C(O)CCSc1nnc(SCC(=O)NC2CCS(=O)(=O)C2)s1 (stereo unspecified),0,0,0,-,0,0,-,-,-
COCCn1ccc2c(OCC(=O)NCCc3ccc(OC)c(OC)c3)cccc2c1=O,0,0,0,0,0,0,-,-,-
CCOC(=O)Cn1c(=NC(=O)c2cc(-c3cccs3)nc3ccccc23)sc2cc(S(N)(=O)=O)ccc21,0,+,0,0,0,0,0,0,0
CC(C)[C@H](NC(=O)N1c2ccccc2NC(=O)[C@@H]1C(C)C)C(=O)N1CCC(C(=O)O)CC1,0,0,0,0,0,0,-,-,-
Cc1nc(NC(=O)c2ccccc2)sc1-c1csc(NCCc2ccccc2)n1,0,+,0,0,40,0,0,0,0
CCOC(=O)CSc1cccc2cccnc12,0,+,0,0,0,0,0,0,0
O=C(COC(=O)c1cc2ccccc2cc1O)NC(=O)NCc1ccco1,0,+,0,0,0,0,0,0,0
COc1ccc2c(Cl)c(C(=O)N/N=C/c3c(C)[nH]c4ccccc34)sc2c1,0,+,0,0,0,0,99,0,53
CCCN(CCC)CCN1C(=O)C2C(C(=O)Nc3cccc(SC)c3)C3C=CC2(O3)C1C(=O)NC1CCCCC1 (stereo unspecified),0,0,0,0,0,0,-,-,-
